Active and inactive are the calls of the source. The calls are words filed in the database; no cut-off is given here.
Assays:
[1] = molecular target: T1, Ectonucleoside triphosphate diphosphohydrolase 2 (Rattus norvegicus, UniProt O35795); experiment: Inhibition of rat NTPdase2 by capillary electrophoresis method
T1 sequence (O35795 whole entry): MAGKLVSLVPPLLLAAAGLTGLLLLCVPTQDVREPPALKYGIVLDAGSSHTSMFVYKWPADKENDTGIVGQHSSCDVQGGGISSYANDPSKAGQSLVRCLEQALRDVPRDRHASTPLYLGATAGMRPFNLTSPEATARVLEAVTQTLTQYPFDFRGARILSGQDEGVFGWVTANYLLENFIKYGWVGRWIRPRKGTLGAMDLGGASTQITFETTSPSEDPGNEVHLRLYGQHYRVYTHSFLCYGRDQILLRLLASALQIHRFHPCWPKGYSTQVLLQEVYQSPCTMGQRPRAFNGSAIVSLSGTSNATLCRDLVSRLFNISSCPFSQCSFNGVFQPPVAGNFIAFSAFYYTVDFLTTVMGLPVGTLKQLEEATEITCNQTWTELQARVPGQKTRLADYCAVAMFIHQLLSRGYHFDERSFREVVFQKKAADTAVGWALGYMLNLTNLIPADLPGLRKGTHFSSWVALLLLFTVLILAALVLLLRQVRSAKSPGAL

[2] = molecular target: T2, Nucleoside triphosphate diphosphohydrolase 3 (Rattus norvegicus, UniProt A6I415); experiment: Inhibition of rat NTPdase3 by capillary electrophoresis method
T2 sequence (A6I415 whole entry): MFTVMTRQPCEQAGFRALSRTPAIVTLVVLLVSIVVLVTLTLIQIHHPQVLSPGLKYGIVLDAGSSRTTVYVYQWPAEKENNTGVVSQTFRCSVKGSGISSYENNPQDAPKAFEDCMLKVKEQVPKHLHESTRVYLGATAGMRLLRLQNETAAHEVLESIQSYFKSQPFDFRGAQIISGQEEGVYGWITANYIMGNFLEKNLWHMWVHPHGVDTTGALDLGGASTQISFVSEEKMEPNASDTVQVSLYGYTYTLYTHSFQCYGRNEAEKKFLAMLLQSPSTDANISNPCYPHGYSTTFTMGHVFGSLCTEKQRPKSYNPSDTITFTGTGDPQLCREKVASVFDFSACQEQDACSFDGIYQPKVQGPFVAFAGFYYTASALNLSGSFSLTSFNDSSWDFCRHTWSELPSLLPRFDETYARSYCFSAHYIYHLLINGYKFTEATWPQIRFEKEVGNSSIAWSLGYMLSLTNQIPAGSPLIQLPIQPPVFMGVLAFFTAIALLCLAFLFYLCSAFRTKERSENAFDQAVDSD

[3] = molecular target: T3, 5'-nucleotidase (Rattus norvegicus) (UniProt P21588); experiment: Inhibition of rat ecto-5'-nucleotidase expressed in Sf9 cells by competitive Michaelis-Menten plot
T3 sequence (whole entry): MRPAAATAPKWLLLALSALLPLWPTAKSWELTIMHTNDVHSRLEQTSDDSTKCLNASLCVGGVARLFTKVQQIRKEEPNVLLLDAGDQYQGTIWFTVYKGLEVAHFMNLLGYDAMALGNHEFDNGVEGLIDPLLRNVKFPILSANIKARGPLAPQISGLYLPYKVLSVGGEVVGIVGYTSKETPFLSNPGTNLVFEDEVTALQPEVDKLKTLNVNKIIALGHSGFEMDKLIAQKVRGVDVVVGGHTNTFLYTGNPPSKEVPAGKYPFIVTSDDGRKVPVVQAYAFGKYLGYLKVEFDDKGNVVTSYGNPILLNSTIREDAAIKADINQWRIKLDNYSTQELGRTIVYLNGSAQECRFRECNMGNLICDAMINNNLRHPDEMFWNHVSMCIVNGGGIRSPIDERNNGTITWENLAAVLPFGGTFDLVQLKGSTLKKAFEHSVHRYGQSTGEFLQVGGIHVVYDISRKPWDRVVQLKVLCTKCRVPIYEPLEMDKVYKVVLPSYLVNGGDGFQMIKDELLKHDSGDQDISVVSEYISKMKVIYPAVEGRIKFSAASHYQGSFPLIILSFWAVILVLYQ
In short: (§1)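 Purified recombinant rat eN from Sf9 cells. Reaction rates measured across a range of AMP concentrations, with inhibitor absent or at 0.2, 1 or 5 μM. Adenosine formed was quantified by capillary electrophoresis at 260 nm. Km and Vmax were compared on Michaelis-Menten and Lineweaver-Burk plots to assign the inhibition mode.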

P2Y purinoceptor 6 = P2Y purinoceptor 6 (Rattus norvegicus, UniProt Q63371); experiment: Antagonist activity at rat P2Y6 receptor expressed in astrocytoma cells assessed as inhibition of intracellular calcium mobilization; format: functional, cell-based
Chain of P2Y purinoceptor 6 (Q63371 whole entry): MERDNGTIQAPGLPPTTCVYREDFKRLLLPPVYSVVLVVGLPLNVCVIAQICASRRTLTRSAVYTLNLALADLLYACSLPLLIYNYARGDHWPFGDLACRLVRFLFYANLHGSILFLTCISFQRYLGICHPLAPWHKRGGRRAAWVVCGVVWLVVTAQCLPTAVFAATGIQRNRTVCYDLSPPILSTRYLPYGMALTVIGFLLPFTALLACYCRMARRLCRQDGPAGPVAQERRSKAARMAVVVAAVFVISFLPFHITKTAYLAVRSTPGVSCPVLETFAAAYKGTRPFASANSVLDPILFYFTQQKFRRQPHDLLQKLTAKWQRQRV
In short: (§2)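 Astrocytoma cells stably expressing the receptor, loaded with Fura-2 AM. Cells preincubated with test agent for at least 20 min, then challenged with 1 μM UTP (P2Y2), 3 μM UTP (P2Y4) or 3 μM UDP (P2Y6). Ca2+ fluorescence read at ex 320/em 520 nm. Full curves (7-8 concentrations over 3 log units) run when inhibition exceeded 40% at 10 μM. Three experiments, each in triplicate.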

5'-nucleotidase = molecular target: T4, 5'-nucleotidase (Rattus norvegicus, UniProt P21588); experiment: Inhibition of rat ecto-5'-nucleotidase expressed in Sf9 cells by capillary electrophoresis method
T4 sequence (P21588 whole entry): T3 sequence (whole entry)
In short: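 Rat eN, GST-fused, made in Sf9 cells and purified on GSH-agarose. 500 μM AMP in Hepes pH 7.4 with Mg2+/Ca2+, 37 °C for 15 min. Adenosine measured by capillary electrophoresis at 260 nm. Inhibitor at 6-8 concentrations spanning about 3 log units. […] Three experiments, each in duplicate.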

[4] = molecular target: T3, 5'-nucleotidase (Rattus norvegicus); experiment: Inhibition of rat ecto-5'-nucleotidase expressed in Sf9 cells by competitive Lineweaver-Burke plot; in short: as §1
[5] = molecular target: T5, Ectonucleoside triphosphate diphosphohydrolase 1 (Rattus norvegicus, UniProt P97687); experiment: Inhibition of rat NTPdase1 by capillary electrophoresis method
T5 sequence (P97687 whole entry): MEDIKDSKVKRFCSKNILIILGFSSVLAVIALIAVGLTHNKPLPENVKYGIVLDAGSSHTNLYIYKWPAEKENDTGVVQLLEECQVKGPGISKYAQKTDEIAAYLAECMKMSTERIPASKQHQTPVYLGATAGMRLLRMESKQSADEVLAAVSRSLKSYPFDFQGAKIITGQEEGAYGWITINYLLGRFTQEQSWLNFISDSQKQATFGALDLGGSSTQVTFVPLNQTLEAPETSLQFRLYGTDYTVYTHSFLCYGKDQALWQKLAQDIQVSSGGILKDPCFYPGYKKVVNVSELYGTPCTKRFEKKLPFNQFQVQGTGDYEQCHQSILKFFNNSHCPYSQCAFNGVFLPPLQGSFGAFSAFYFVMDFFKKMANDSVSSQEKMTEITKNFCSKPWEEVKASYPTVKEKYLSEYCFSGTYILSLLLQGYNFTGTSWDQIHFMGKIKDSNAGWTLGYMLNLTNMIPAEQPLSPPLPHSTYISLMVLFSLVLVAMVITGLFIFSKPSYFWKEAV

P2Y purinoceptor 2 = P2Y purinoceptor 2 (Homo sapiens, UniProt P41231); experiment: Antagonist activity at human P2Y2 receptor expressed in astrocytoma cells assessed as inhibition of intracellular calcium mobilization; format: functional, cell-based; in short: as §2
Chain of P2Y purinoceptor 2 (P41231 whole entry): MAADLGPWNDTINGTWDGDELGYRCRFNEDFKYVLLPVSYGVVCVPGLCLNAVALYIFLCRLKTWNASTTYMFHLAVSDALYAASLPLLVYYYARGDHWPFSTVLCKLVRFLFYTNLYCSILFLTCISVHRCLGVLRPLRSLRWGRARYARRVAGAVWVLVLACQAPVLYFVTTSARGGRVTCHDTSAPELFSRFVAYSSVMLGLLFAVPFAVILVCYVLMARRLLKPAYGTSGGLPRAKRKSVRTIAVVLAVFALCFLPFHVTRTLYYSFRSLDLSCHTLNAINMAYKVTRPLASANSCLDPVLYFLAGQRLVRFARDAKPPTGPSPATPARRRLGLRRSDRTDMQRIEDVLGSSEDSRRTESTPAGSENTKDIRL

P2Y purinoceptor 4 = P2Y purinoceptor 4 (Homo sapiens, UniProt P51582); experiment: Antagonist activity at human P2Y4 receptor expressed in astrocytoma cells assessed as inhibition of intracellular calcium mobilization; format: functional, cell-based; in short: as §2
Chain of P2Y purinoceptor 4 (P51582 whole entry): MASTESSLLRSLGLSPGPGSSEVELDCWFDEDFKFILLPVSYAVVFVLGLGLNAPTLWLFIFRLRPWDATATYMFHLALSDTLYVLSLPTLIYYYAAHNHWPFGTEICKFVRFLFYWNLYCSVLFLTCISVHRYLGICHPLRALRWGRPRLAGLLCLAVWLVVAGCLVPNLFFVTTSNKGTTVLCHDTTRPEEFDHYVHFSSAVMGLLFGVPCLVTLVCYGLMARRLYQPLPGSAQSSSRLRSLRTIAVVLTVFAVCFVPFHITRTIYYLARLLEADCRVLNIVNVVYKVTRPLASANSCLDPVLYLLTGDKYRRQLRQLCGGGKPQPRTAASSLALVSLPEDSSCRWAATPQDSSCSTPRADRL

[6] = molecular target: T6, Ectonucleoside triphosphate diphosphohydrolase 1 (Homo sapiens, UniProt P49961); experiment: Inhibition of human NTPdase1 by capillary electrophoresis method
T6 sequence (P49961 whole entry): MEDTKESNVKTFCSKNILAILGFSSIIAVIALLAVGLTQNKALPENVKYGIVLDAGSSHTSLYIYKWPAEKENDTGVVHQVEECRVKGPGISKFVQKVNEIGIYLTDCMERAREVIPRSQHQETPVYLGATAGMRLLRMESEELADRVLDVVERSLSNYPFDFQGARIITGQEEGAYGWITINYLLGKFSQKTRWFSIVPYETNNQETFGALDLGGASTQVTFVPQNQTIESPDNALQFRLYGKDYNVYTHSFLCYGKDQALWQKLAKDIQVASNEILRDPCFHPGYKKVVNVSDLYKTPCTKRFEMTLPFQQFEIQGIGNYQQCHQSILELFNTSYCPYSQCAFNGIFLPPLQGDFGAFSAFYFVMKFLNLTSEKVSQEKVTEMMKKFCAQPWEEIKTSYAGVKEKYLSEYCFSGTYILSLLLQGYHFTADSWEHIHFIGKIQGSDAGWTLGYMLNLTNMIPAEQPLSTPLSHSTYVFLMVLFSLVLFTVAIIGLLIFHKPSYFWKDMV
In short: (§3)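 Membrane preparations containing human NTPDase1, 2 or 3. Inhibitor added in water or 1% DMSO. Incubated 10 min at 37 °C, stopped at 99 °C for 5 min. Diluted with 20 μM UMP as internal standard, then analysed by capillary electrophoresis. Triplicates in two experiments.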

[7] = molecular target: T7, Ectonucleoside triphosphate diphosphohydrolase 2 (Homo sapiens, UniProt Q9Y5L3); experiment: Inhibition of human NTPdase2 by capillary electrophoresis method; in short: as §3
T7 sequence (Q9Y5L3 whole entry): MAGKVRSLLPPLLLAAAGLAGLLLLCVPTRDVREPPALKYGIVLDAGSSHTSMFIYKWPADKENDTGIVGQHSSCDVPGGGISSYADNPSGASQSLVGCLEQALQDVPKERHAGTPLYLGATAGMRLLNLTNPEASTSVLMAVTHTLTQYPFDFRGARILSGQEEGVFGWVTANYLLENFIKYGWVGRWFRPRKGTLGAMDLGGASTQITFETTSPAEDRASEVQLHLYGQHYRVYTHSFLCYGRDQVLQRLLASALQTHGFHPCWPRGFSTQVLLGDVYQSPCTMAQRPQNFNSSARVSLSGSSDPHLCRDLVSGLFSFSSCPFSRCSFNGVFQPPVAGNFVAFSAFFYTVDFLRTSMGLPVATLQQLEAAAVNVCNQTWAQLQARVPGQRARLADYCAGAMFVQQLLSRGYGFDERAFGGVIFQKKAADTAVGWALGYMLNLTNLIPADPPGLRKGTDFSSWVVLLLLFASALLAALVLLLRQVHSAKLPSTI

[8] = molecular target: T8, Ectonucleoside triphosphate diphosphohydrolase 3 (Homo sapiens, UniProt O75355); experiment: Inhibition of human NTPdase3 by capillary electrophoresis method; in short: as §3
T8 sequence (O75355 whole entry): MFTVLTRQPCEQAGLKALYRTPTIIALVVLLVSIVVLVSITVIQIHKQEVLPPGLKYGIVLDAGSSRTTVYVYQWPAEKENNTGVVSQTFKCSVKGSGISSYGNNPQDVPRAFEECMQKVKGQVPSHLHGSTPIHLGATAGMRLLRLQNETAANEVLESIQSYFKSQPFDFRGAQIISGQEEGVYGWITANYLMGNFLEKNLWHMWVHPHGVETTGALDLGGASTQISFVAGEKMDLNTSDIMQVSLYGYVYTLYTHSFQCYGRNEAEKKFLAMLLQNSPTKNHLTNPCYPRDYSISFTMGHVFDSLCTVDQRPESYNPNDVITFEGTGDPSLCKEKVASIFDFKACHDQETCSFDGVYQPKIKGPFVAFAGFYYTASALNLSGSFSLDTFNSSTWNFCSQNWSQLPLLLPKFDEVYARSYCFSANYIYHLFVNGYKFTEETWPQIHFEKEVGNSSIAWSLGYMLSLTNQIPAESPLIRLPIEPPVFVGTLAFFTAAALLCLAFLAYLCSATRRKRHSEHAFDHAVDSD

[9] = Selectivity ratio of Ki for rat ecto-5'-nucleotidase to Ki for human NTPdase1

| SMILES | Ki [1] [µM] | Ki [2] [µM] | inhibition [3] | IC50 (P2Y purinoceptor 6) [µM] | Ki (5'-nucleotidase) [µM] | inhibition [4] | Ki [5] [µM] | IC50 (P2Y purinoceptor 2) [µM] | IC50 (P2Y purinoceptor 4) [µM] | Ki [6] [µM] | Ki [7] [µM] | Ki [8] [µM] | Ratio Ki [9] |
| --- | --- | --- | --- | --- | --- | --- | --- | --- | --- | --- | --- | --- | --- |
| Nc1c(S(=O)(=O)O)cc(Nc2cccc3ccccc23)c2c1C(=O)c1ccccc1C2=O | > 400 | 1.5 | Active | 30 | 0.53 | Active | > 150 | – | – | – | – | – | – |
| Nc1c(S(=O)(=O)O)cc(Nc2ccc3cc4ccccc4cc3c2)c2c1C(=O)c1ccccc1C2=O | – | – | – | > 10 | 0.15 | – | – | 10 | > 10 | 2.59 | > 200 | > 60 | 17 |
| Nc1c(S(=O)(=O)O)cc(Nc2ccccc2)c2c1C(=O)c1ccccc1C2=O [ACID BLUE 25] | 35.8 | 14.3 | – | > 10 | 15.2 | – | 49.1 | 11 | 25.8 | – | – | – | – |
| Nc1c(S(=O)(=O)O)cc(Nc2ccc(F)cc2C(=O)O)c2c1C(=O)c1ccccc1C2=O | – | – | – | 10 | 0.26 | – | – | 29.9 | > 10 | > 40 | > 200 | > 60 | > 150 |

From ChEMBL document CHEMBL1157570, “Development of potent and selective inhibitors of ecto-5'-nucleotidase based on an anthraquinone scaffold” (J Med Chem, 2010)
